Laboratory results published in BindingDB's records for doi:10.1016/j.bmcl.2012.02.015 (Glaxosmithkline, 2012).

Molecular target: Muscarinic acetylcholine receptor M3 (Homo sapiens, UniProt P20309)
Assay: Antagonist potency at human muscarinic acetylcholine M3 receptor expressed in CHO cells assessed as inhibition of Ach-induced calcium mobilization by FLIPR analysis relative to control
In short: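 Human M3 receptor in CHO cells, ACh-stimulated calcium mobilization by FLIPR. pA2 derived from the ratio of the ACh EC50 with and without antagonist. Run only where the IC50 was below 10 nM. Values above 11 could not be determined accurately.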

Sequence of Muscarinic acetylcholine receptor M3 (P20309 whole entry): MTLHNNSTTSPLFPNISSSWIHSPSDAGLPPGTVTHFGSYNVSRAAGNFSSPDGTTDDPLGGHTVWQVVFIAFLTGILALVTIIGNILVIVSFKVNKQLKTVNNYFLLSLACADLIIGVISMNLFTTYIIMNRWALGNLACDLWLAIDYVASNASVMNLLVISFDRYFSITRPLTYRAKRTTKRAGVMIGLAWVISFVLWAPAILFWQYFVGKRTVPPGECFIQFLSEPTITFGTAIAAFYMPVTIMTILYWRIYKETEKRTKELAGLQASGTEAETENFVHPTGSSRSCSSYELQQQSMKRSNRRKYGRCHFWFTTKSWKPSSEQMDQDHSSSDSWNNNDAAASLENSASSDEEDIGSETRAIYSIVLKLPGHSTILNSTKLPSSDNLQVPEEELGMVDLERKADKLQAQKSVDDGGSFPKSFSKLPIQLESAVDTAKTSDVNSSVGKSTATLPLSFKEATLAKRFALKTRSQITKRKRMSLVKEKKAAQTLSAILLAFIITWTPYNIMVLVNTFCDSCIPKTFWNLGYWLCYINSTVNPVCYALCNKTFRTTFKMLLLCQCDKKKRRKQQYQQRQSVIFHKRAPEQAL

`CCC[N+]1(C)C2CCC1CC(CC(C#N)(c1ccccc1)c1ccccc1)C2` (stereo not drawn) was tested, and the Kd was 50.1 pM.
With `COCCOCC[N+]1(C)C2CCC1CC(CC(C#N)(c1ccccc1)c1ccccc1)C2` (stereo not drawn) the Kd was 631 pM.
In the case of `C[N+]1(CC2CC2)C2CCC1CC(CC(C#N)(c1ccccc1)c1ccccc1)C2` (stereo not drawn), the Kd is reported as 50.1 pM.
With `CC[N+]1(C)C2CCC1CC(CC(C#N)(c1ccccc1)c1ccccc1)C2` (stereo not drawn) the Kd was 50.1 pM.
Work on `C[N+]1(CCO)C2CCC1CC(CC(C#N)(c1ccccc1)c1ccccc1)C2` (stereo not drawn) yielded a Kd of 158 pM.
Compound `C=CC[N+]1(C)C2CCC1CC(CC(C#N)(c1ccccc1)c1ccccc1)C2` (stereo not drawn) has a Kd of 1260 pM.
In the case of `COCC[N+]1(C)C2CCC1CC(CC(C#N)(c1ccccc1)c1ccccc1)C2` (stereo not drawn), the Kd is reported as 501 pM.
`C[N+]1(CCCC#N)C2CCC1CC(CC(C#N)(c1ccccc1)c1ccccc1)C2` (stereo not drawn) showed a Kd of 158 pM.
